Experimental data as given in ChEMBL document CHEMBL4725330, “The design, synthesis and evaluation of 2-aminobenzoxazole analogues as potent and orally efficacious ChemR23 inhibitors” (Bioorg Med Chem, 2020).
pIC50: −log10 of the molar value. Each block holds one compound with its values, some of them ahead of it.

How the values were obtained:
Chemerin-like receptor 1 = target: T1, Chemerin-like receptor 1 (Homo sapiens, UniProt Q99788); experiment: Inhibition of chemR23 in human CAL1 cells assessed as inhibition of chemerin-induced intracellular calcium ion concentration preincubated for 45 mins followed by human chemerin addition by FDSS6000 analysis; type: functional, cell-based
T1 sequence (Q99788 whole entry): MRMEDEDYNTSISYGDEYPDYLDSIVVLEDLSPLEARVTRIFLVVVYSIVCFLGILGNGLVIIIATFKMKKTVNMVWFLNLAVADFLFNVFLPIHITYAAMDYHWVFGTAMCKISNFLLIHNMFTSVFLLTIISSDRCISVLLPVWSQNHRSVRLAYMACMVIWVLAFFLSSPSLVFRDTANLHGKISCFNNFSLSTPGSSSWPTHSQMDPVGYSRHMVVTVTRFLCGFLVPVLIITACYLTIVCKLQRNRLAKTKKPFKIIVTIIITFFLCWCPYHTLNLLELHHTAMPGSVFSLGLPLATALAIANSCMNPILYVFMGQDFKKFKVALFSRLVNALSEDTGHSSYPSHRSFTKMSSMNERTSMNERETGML

[1] = Oral bioavailability in cynomolgus monkey at 1 mg/kg and 0.1 mg/kg, iv administered as cassette dose by LC-MS/MS analysis; type: ADME, organism-based, Macaca fascicularis; settings: in vivo
Outline: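 Plasma was deproteinized with ice-cold acetonitrile containing internal standard and quantified by LC/MS/MS against a calibration curve from analyte/IS peak-area ratios. Values are means of three determinations.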

[2] = AUC (0 to infinity) in cynomolgus monkey at 1 mg/kg, po administered as cassette dose by LC-MS/MS analysis; type: ADME, organism-based, Macaca fascicularis; set-up: time infinity, route oral, dose 1 mg/kg; settings: in vivo
Outline: (§1)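 Cassette oral dosing, 1.0 mg/kg as a suspension in 0.5% methylcellulose, to fed cynomolgus monkeys. Plasma was obtained from blood, deproteinized with ice-cold acetonitrile containing internal standard, and measured by LC/MS/MS against a calibration curve using analyte/IS peak-area ratios. Values are means of three determinations.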

[3] = Half-life in cynomolgus monkey at 1 mg/kg, po administered as cassette dose by LC-MS/MS analysis; type: ADME, organism-based, Macaca fascicularis; settings: in vivo; outline: as §1
[4] = Fraction unbound in cynomolgus monkey plasma at 1 mg/kg, po administered as cassette dose incubated for 16 to 24 hrs by equilibrium dialysis based LC-MS analysis; type: ADME, organism-based, Macaca fascicularis; settings: in vivo, time 16-24 hrs
Outline: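 Monkey plasma diluted with PBS and spiked with compound at 1 µM (final DMSO 0.05% v/v) was equilibrium-dialysed against PBS (membrane MWCO 12000–14000) for 16–24 h at 37 °C in a CO2 incubator. Both sides were deproteinized with acetonitrile containing IS and analysed by LC-MS/MS. Undiluted fu,p was calculated from the diluted value using the dilution factor.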

[5] = Cmax in cynomolgus monkey at 1 mg/kg, po administered as cassette dose by LC-MS/MS analysis; type: ADME, organism-based, Macaca fascicularis; set-up: route oral, dose 1 mg/kg; settings: in vivo; outline: as §1
[6] = AUC (0 to infinity) in cynomolgus monkey at 10 mg/kg, po by LC-MS/MS analysis; type: ADME, organism-based, Macaca fascicularis; set-up: time infinity, route oral, dose 10 mg/kg; settings: in vivo
Outline: (§2)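 Single-compound oral dosing, 10 mg/kg as a suspension in 0.5% methylcellulose, to fed cynomolgus monkeys. Plasma was deproteinized with ice-cold acetonitrile plus internal standard and quantified by LC/MS/MS from analyte/IS peak-area ratios on a calibration curve. Values are means of three determinations.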

[7] = Cmax in cynomolgus monkey at 10 mg/kg, po by LC-MS/MS analysis; type: ADME, organism-based, Macaca fascicularis; set-up: route oral, dose 10 mg/kg; settings: in vivo; outline: as §2
[8] = Half-life in cynomolgus monkey at 10 mg/kg, po by LC-MS/MS analysis; type: ADME, organism-based, Macaca fascicularis; settings: in vivo; outline: as §2
[9] = MRT in cynomolgus monkey at 10 mg/kg, po by LC-MS/MS; type: ADME, organism-based, Macaca fascicularis; settings: in vivo; outline: as §2
[10] = Ratio of fraction unbound in cynomolgus monkey plasma at 10 mg/kg to IC50 of inhibition of chemR23 in human CAL1 cells; type: organism-based; settings: in vivo

SMILES: CCCCN(c1nc2ccccc2o1)[C@H](C)c1ccc(-c2ccc(OC)cc2-c2nnn[nH]2)cc1
pIC50 (Chemerin-like receptor 1): 5.52

SMILES: CCCCN(c1nc2c(-c3cccnc3)cccc2o1)[C@H](C)c1ccc(-c2ccccc2-c2nnn[nH]2)cc1
pIC50 (Chemerin-like receptor 1): < 6.00

SMILES: CCCCN(c1nc2c(C(=O)NC)cccc2o1)[C@H](C)c1ccc(-c2ccccc2-c2nnn[nH]2)cc1
AUC(0-inf) [2]: 25.7 ng·h/mL | half-life [3]: 1.3 h | Fu [4]: 0.0975 fraction (unitless) | Cmax [5]: 9.74 ng/mL

SMILES: CCCCN(c1nc2ccccc2o1)[C@H](C)c1ccc(-c2cc(C(F)(F)F)ccc2-c2nnn[nH]2)cc1
pIC50 (Chemerin-like receptor 1): 5.88

SMILES: CCCCN(c1nc2ccccc2o1)[C@H](C)c1ccc(-c2ccccc2-c2nnn[nH]2)cc1
bioavailability [1]: 1.8% | AUC(0-inf) [2]: 44.3 ng·h/mL | half-life [3]: 3.2 h | Fu [4]: 0.0713 fraction (unitless) | Cmax [5]: 12.8 ng/mL

SMILES: C[C@H](c1ccc(-c2cc(Cl)ccc2-c2nc(=O)o[nH]2)cc1)N(CC1CC1)c1nc2c(C(=O)O)cccc2o1
AUC(0-inf) [2]: 1300 ng·h/mL | half-life [3]: 0.8 h | Fu [4]: 0.0108 fraction (unitless) | Cmax [5]: 518 ng/mL

SMILES: CCCCN(c1nc2c(-c3ccccn3)cccc2o1)[C@H](C)c1ccc(-c2ccccc2-c2nnn[nH]2)cc1
AUC(0-inf) [2]: 248 ng·h/mL | half-life [3]: 5.9 h | Fu [4]: 0.129 fraction (unitless) | Cmax [5]: 64 ng/mL

SMILES: CCCCN(c1nc2ccccc2o1)[C@H](C)c1ccc(-c2ccc(C)cc2-c2nnn[nH]2)cc1
pIC50 (Chemerin-like receptor 1): 5.68

SMILES: CCCCN(c1nc2c(-c3ccncc3)cccc2o1)[C@H](C)c1ccc(-c2ccccc2-c2nnn[nH]2)cc1
pIC50 (Chemerin-like receptor 1): 6.52

SMILES: CCCCN(c1nc2c(-n3cccn3)cccc2o1)[C@H](C)c1ccc(-c2ccccc2-c2nnn[nH]2)cc1
pIC50 (Chemerin-like receptor 1): 6.48

SMILES: CCCCN(c1nc2c(-c3nccn3C)cccc2o1)[C@H](C)c1ccc(-c2ccccc2-c2nnn[nH]2)cc1
bioavailability [1]: 7.5% | AUC(0-inf) [2]: 152 ng·h/mL | half-life [3]: 3.9 h | Fu [4]: 0.299 fraction (unitless) | Cmax [5]: 79.9 ng/mL

SMILES: CCCCN(c1nc2ccccc2o1)[C@H](C)c1ccc(-c2ccc(Cl)cc2-c2nnn[nH]2)cc1
pIC50 (Chemerin-like receptor 1): < 5.52

SMILES: CCCCN(c1nc2ccccc2o1)[C@H](C)c1ccc(-c2ccc(C(F)(F)F)cc2-c2nnn[nH]2)cc1
pIC50 (Chemerin-like receptor 1): < 5.52

SMILES: CCCCN(c1nc2ccccc2o1)[C@H](C)c1ccc(-c2c(C)cccc2-c2nnn[nH]2)cc1
pIC50 (Chemerin-like receptor 1): 6.68

The remaining lines, values ahead:

pIC50 (Chemerin-like receptor 1): 7.28
SMILES: CCCCN(c1nc2ccccc2o1)[C@H](C)c1ccc(-c2cc(C)ccc2-c2nnn[nH]2)cc1

pIC50 (Chemerin-like receptor 1): 7.89 | bioavailability [1]: 6.7% | AUC(0-inf) [2]: 104 ng·h/mL | half-life [3]: 3.2 h | Fu [4]: 0.411 fraction (unitless) | Cmax [5]: 27.5 ng/mL
SMILES: CCCCN(c1nc2c(C(=O)N(C)C)cccc2o1)[C@H](C)c1ccc(-c2ccccc2-c2nnn[nH]2)cc1

pIC50 (Chemerin-like receptor 1): 7.96 | bioavailability [1]: 60% | AUC(0-inf) [2]: 11600 ng·h/mL | half-life [3]: 2.6 h | Fu [4]: 0.00851 fraction (unitless) | Cmax [5]: 3830 ng/mL
SMILES: C[C@H](c1ccc(-c2ccccc2-c2nc(=O)o[nH]2)cc1)N(CC1CC1)c1nc2c(C(=O)O)cccc2o1

pIC50 (Chemerin-like receptor 1): 7.62 | bioavailability [1]: 0.8% | AUC(0-inf) [2]: 20 ng·h/mL | half-life [3]: 1.6 h | Fu [4]: 0.112 fraction (unitless) | Cmax [5]: 9.68 ng/mL
SMILES: CCCCN(c1nc2c(CO)cccc2o1)[C@H](C)c1ccc(-c2ccccc2-c2nnn[nH]2)cc1

pIC50 (Chemerin-like receptor 1): 6.89
SMILES: CCCCN(c1nc2c(-c3cccn3C)cccc2o1)[C@H](C)c1ccc(-c2ccccc2-c2nnn[nH]2)cc1

pIC50 (Chemerin-like receptor 1): 7.77 | bioavailability [1]: 8.2% | AUC(0-inf) [2]: 429 ng·h/mL | half-life [3]: 3.7 h | Fu [4]: 0.0285 fraction (unitless) | Cmax [5]: 115 ng/mL
SMILES: CCCCN(c1nc2c(C(=O)O)cccc2o1)[C@H](C)c1ccc(-c2ccccc2-c2nnn[nH]2)cc1

pIC50 (Chemerin-like receptor 1): 7.66 | AUC(0-inf) [2]: 41.6 ng·h/mL | half-life [3]: 2.2 h | Fu [4]: 0.102 fraction (unitless) | Cmax [5]: 13.2 ng/mL
SMILES: CCCCN(c1nc2c(NC(C)=O)cccc2o1)[C@H](C)c1ccc(-c2ccccc2-c2nnn[nH]2)cc1

pIC50 (Chemerin-like receptor 1): 7.85 | AUC(0-inf) [2]: 73.8 ng·h/mL | half-life [3]: 4.7 h | Fu [4]: 0.0203 fraction (unitless) | Cmax [5]: 26.5 ng/mL
SMILES: CCCCN(c1nc2c(NS(C)(=O)=O)cccc2o1)[C@H](C)c1ccc(-c2ccccc2-c2nnn[nH]2)cc1

pIC50 (Chemerin-like receptor 1): 8.64 | bioavailability [1]: 82% | AUC(0-inf) [2]: 4410 ng·h/mL | half-life [3]: 4.1 h | Fu [4]: 0.00977 fraction (unitless) | Cmax [5]: 1490 ng/mL
SMILES: C[C@H](c1ccc(-c2cc(F)ccc2-c2nc(=O)o[nH]2)cc1)N(CC1CC1)c1nc2c(C(=O)O)cccc2o1

pIC50 (Chemerin-like receptor 1): 8.57 | AUC(0-inf) [2]: 1630 ng·h/mL | half-life [3]: 2.2 h | Fu [4]: 0.00736 fraction (unitless) | Cmax [5]: 610 ng/mL
SMILES: CCCCN(c1nc2c(C(=O)O)cccc2o1)[C@H](C)c1ccc(-c2cc(F)ccc2-c2nc(=O)o[nH]2)cc1

pIC50 (Chemerin-like receptor 1): 7.19
SMILES: CCCCN(c1nc2ccccc2o1)[C@H](C)c1ccc(-c2cc(Cl)ccc2-c2nnn[nH]2)cc1

AUC(0-inf) [6]: 7090 ng·h/mL | pIC50 (Chemerin-like receptor 1): 8.92 | bioavailability [1]: 42% | Cmax [7]: 2110 ng/mL | AUC(0-inf) [2]: 1040 ng·h/mL | half-life [3]: 2 h | half-life [8]: 2 h | Fu [4]: 0.0135 fraction (unitless) | MRT [9]: 4.1 h | Ratio [10]: 0.5 | Cmax [5]: 361 ng/mL
SMILES: CCCCN(c1nc2c(C(=O)O)cccc2o1)[C@H](C)c1ccc(-c2cc(Cl)ccc2-c2nc(=O)o[nH]2)cc1

pIC50 (Chemerin-like receptor 1): 7.85 | AUC(0-inf) [2]: 22.2 ng·h/mL | half-life [3]: 2.7 h | Fu [4]: 0.103 fraction (unitless) | Cmax [5]: 22.6 ng/mL
SMILES: CCCCN(c1nc2c(C(=O)NS(C)(=O)=O)cccc2o1)[C@H](C)c1ccc(-c2ccccc2-c2nnn[nH]2)cc1

pIC50 (Chemerin-like receptor 1): 6.80
SMILES: CCCCN(c1nc2ccccc2o1)[C@H](C)c1ccc(-c2c(F)cccc2-c2nnn[nH]2)cc1

pIC50 (Chemerin-like receptor 1): 7.12
SMILES: CCCCN(c1nc2ccccc2o1)[C@H](C)c1ccc(-c2cc(F)ccc2-c2nnn[nH]2)cc1

pIC50 (Chemerin-like receptor 1): 7.54
SMILES: CCCCN(c1nc2c(COC)cccc2o1)[C@H](C)c1ccc(-c2ccccc2-c2nnn[nH]2)cc1
